According to PMC8204096 (Clinical & Translational Immunology, 2021):
Like-named read-outs stand apart in the source and are kept apart here.

Experiments:
[1] = tested on: B cells in human whole blood; experiment: Anti-IgD-induced B-cell activation; format: cell-based; conditions: read-out: IC50, B-cell activation in whole blood, stimulated cells
[2] = tested on: CD19+ B cells from human PBMC; experiment: Anti-IgD-induced B-cell activation; format: cell-based; conditions: read-out: IC50, CD69 induction on B cells
Method in brief: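 PBMCs from healthy donors were isolated by density gradient. They were incubated for 30 min with titrating concentrations of test compound or DMSO, then stimulated overnight at 37°C with rabbit F(ab′)2 anti-human IgD (5 μg mL−1). After Fc block and staining for 30 min on ice, the frequency of CD69+ cells among CD19+ B cells was measured by flow cytometry.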

[3] = tested on: B220+ mouse splenic B cells; experiment: Anti-IgM-induced B-cell activation; format: cell-based; conditions: read-out: IC50, CD69 induction on B cells
Method in brief: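 Splenic B cells were bead-isolated from OTII mice and pre-treated with test compound for 30 min at 37°C. They were incubated on ice with biotinylated goat F(ab′)2 anti-mouse IgM (10 μg mL−1, 15 min), then OVA-conjugated anti-biotin (10 min), with compound present throughout. They were co-cultured with dye-labelled CD4+ T cells for 72 h at 37°C. The frequency of CD69+ B220+ B cells was measured by flow cytometry.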

[4] = tested on: B cells in mouse whole blood; experiment: Anti-IgD-induced B-cell activation; format: cell-based; conditions: read-out: IC50, CD62L downregulation on B cells
[5] = tested on: CD4+ and CD8+ T cells from human PBMCs; experiment: Anti-CD3/anti-CD28-mediated T-cell activation counter-screen; format: cell-based; conditions: anti-CD3 and anti-CD28 overnight, concentrations up to 10 μM
Method in brief: (§1)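 Human PBMCs were pre-treated for 30 min with titrating concentrations of test compound. They were then stimulated overnight at 37°C with soluble anti-CD28 (CD28.2, 5 μg mL−1) and plate-bound anti-CD3 (HIT3a, 0.5 µg mL−1). CD69 on CD4+ and CD8+ T cells and on CD19+ B cells was measured by flow cytometry.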

[6] = tested on: CD19+ B cells from human PBMCs; experiment: Antigen-independent B-cell activation by anti-CD3/anti-CD28-activated T cells; format: cell-based
Method in brief: as §1

purified human B cells = experiment: Human B-cell proliferation; format: cell-based; conditions: 100 nM added at time of activation; TLR9 or anti-IgM/CD40L with IL-4 or IL-21
Method in brief: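 Healthy-donor B cells were enriched untouched and labelled with CFSE. Stimuli were CpG ODN 2006, or F(ab′)2 anti-IgM (1 µg mL−1), or anti-IgM/MEGACD40L (1 μg mL−1) with IL-4 or IL-21 (each 20 ng mL−1). Cells were cultured with or without 100 nm test compound in serum-free X-VIVO 10 for 3–5 days, then analysed by flow cytometry.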

[7] = tested on: mouse splenic B cells and OTII CD4+ T cells; experiment: BCR-mediated antigen presentation to T cells; format: cell-based; conditions: read-out: IC50, BCR-mediated antigen presentation to OVA323-339-specific T cells (T-cell proliferation)
[8] = tested on: basophils in human whole blood; experiment: FcεR-mediated basophil degranulation; format: cell-based; conditions: read-out: IC50, anti-IgE-mediated basophil degranulation (CD63)
[9] = tested on: NP-specific IgM antibody titres; experiment: NP-Ficoll T cell-independent; format: in vivo; conditions: mouse, oral BID for 10 days
[10] = tested on: splenic germinal center B cells; experiment: Sheep red blood cell thymus-dependent immunisation model; format: in vivo; conditions: mouse, 8 days BID, all doses tested
Method in brief: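 Mice were dosed orally BID at 10 mL kg−1 with test compound or vehicle from day 1 to day 9. On day 2 they received washed sheep red blood cells i.p. (2 × 10⁹ cells). Spleens were collected on day 9, 3 h after the last dose. Germinal centre B cells (CD3−CD19+B220+CD38lowGL7+CD95+) were enumerated by flow cytometry, with 8–20 mice per group.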

[11] = tested on: B cells in whole blood of dosed healthy individuals; experiment: Phase 1; format: in vivo, human
Method in brief: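 Heparinised whole blood from trial participants (test compound or placebo, BID) was stimulated with 0.1 μg mL−1 dextran-conjugated anti-IgD (IA6-2) for 18–24 h at 37°C/5% CO2. Samples were stained for CD19 and CD69, RBC-lysed and fixed. CD69 on CD19+, CD27− and CD27+ B cells was standardised with MESF beads. Inhibition was calculated relative to pre-dose samples.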

BTK = BTK (Mus musculus, UniProt P35991); experiment: in vivo
[12] = Homo sapiens, B-cell, read-out: average (± SD) CD69 inhibition at 24 h post-last dose
[13] = Homo sapiens, B-cell, read-out: pre-dose average CD69 inhibition in naïve B cells

BTK, sequence (P35991 whole entry): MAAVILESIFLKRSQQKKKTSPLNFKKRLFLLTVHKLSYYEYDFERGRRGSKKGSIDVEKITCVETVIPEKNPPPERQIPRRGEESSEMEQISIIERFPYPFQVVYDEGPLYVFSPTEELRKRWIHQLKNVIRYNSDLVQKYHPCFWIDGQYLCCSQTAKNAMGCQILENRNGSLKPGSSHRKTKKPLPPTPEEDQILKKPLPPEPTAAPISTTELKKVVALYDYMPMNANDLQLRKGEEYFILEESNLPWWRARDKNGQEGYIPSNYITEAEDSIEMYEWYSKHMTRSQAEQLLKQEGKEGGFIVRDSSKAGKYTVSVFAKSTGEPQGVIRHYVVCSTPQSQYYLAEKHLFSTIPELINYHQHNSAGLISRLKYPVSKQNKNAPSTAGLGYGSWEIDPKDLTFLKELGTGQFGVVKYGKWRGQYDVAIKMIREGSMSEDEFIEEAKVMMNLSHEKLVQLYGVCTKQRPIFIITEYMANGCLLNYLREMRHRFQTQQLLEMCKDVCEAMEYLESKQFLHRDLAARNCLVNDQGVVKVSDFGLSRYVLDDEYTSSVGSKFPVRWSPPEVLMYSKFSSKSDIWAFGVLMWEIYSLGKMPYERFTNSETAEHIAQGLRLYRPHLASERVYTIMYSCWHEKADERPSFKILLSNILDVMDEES

IC50 [1] [µM]	IC50 [3] [µM]	IC50 [4] [µM]	IC50 [8] [µM]	frequency of total splenic B cells [10]	IC50 (BTK) [µM]	SMILES	IC50 [2] [µM]	inhibition of CD4+ or CD8+ T-cell activation (CD69) [5]	inhibition of T cell-dependent, antigen-independent B-cell activation (CD69) [6]	effect on B-cell proliferative responses (purified human B cells)	IC50 [7] [µM]	ED50 for NP-specific IgM antibody titres [9] [mg/kg]	inhibition of CD69 upregulation in naïve B cells ([11]; 50 mg BID, 1 and 2 h post-dosing)	inhibition at 50 mg [11, 12] [%]	inhibition at 150 mg [11, 12] [%]	inhibition at 300 mg [11, 12] [%]	inhibition at 150 mg [11, 13] [%]	inhibition at 300 mg [11, 13] [%]
3.5	–	–	–	–	–	Cc1cc(-c2ccnc(Nc3cnn(C)c3)n2)ccc1CNC(=O)N1CC(OC(C)C)C1 [BIIB068]	–	–	–	–	–	–	–	–	–	–	–	–
–	0.016 ± 0.011	0.04 ± 0.024	0.106	unchanged	0.0031	Cn1cc(Nc2nccc(-c3ccc4c(c3)CN(C3COC3)CC[C@H]4NC(=O)c3cn(C(C)(C)C)nn3)n2)cn1 [BIIB091]	0.0054 ± 0.0005	did not inhibit	did not inhibit	potently blocked	0.022 ± 0.008	1.95	complete	-5.8	19	-2.8	≥ 90	≥ 90
